# Compound activity deposited in PubChem BioAssay by The Scripps Research Institute Molecular Screening Center.
# SIAE inh: human SIAE inhibitors, primary screen, biochemical, fluorescence polarization, FP-Rh probe, 1536-well HTS; Sialate O-acetylesterase (Homo sapiens), Q9HAT2; SIAE FP-Rh probe binding; inhibition, % at 9.66 µM; 370,000 compounds, 0.69% hits; AID 1053197, 2014;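 active = inhibition above a cutoff: mean of compounds within the control limits plus 3 SD of those, cut at about 17% in these data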;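 note: 0% = plate median of compound wells and 100% = probe without SIAE protein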
# Tn7 DDE FP: inhibitors of Tn7 peptide binding to fibrin DD(E), primary screen, biochemical, fluorescence polarization, human fibrin, Tn7 probe; 370,000 compounds, 0.13% hits; Fibrinogen beta chain (Homo sapiens), P02675; FP displacement of FITC-Tn7 peptide from fibrin DD(E); 0% = median of compound wells per plate; AID 720508, 2013; inhibition, % at 8.3 µM;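 active = inhibition above the mean of compounds falling within the control limits plus 3 SD of them, cut at about 14% in these data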;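 note: 0% = plate median of compound wells and 100% = 10 µM Aha-Tn7 peptide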
#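 Assay system: Fibrin-DD(E) protein isolated from polymerized human fibrin clots; read-out basis: percent inhibition; medium: Tris/NaCl/CaCl2 buffer, pH 7.8; signal: FP measurement; incubation: 10 min plus 3 h, room temperature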
# TCR CD3 inh: inhibitors of human TCR-CD3 interaction, primary screen, biochemical, fluorescence, TAMRA-labeled TCR probe | AID 651800, 2012 | inhibition, % at 9.4 µM | 360,000 compounds, 0.37% hits | T-cell receptor (TCR);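 note: recombinant mutant TCR 2C K166C tagged with TAMRA read by polarization; 0% = receptor in buffer alone and 100% = receptor with positive control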
# DDE Tn6 FP inh: inhibitors of Tn6 peptide binding to fibrin DD(E), primary screen, biochemical, fluorescence polarization, human fibrin, Tn6 probe | inhibition, % at 8.3 µM | Fibrin DD(E) TRITC-Tn6 fluorescence polarization displacement | 370,000 compounds, 0.21% hits;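 active = inhibition above a per-campaign cutoff: mean of compounds within control limits plus 3 SD, cut at about 15% in these data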;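 note: 0% = median of all compound wells on the plate and 100% = blocking peptide control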
# ABHD4 inh: ABHD4 inhibitors, primary screen, biochemical, fluorescence polarization, mouse. purified mABHD4, FP-Rh probe fluorescence polarization. inhibition, % at 8.92 µM. AID 720543, 2013. 370,000 compounds, 0.54% hits;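 active = inhibition exceeding the mean over every tested compound plus 3 SD, cut at about 30% in these data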;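 note: 0% = plate median of compound wells and 100% = S159A mutant with DMSO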
# Target sequence (Q8VD66 whole entry, looked up): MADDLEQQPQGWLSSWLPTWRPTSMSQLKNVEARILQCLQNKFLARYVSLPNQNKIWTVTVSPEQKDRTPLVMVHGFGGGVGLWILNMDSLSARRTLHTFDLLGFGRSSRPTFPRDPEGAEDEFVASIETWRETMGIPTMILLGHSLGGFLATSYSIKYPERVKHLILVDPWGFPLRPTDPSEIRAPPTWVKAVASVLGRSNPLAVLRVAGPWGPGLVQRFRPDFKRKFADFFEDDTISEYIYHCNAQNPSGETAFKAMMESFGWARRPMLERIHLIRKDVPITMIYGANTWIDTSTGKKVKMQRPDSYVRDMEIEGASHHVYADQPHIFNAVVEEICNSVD
#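 Material: mouse ABHD4 enzyme, wild type; Benchmarks: S159A mutant high control, sample median low control; Buffer or medium: HEPES pH 7.0, NaCl, Pluronic buffer; Signal: fluorescence polarization; Read-out: percent inhibition of probe binding, normalized to plate controls; Timing: pre-incubation 45 min, probe exposure 60 min, at 25 °C; Dosing: 8.92 µM, single dose.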
# HTRA1 inh: HTRA1 serine protease inhibitors, primary screen, biochemical, fluorescence polarization, HTS; Q92743; recombinant HTRA1, FP-rhodamine activity-based probe; inhibition, % at 5.96 µM; 340,000 compounds, 0.5% hits; AID 504803, 2011; in the data active = inhibition above about 36%;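 note: 0% = enzyme with DMSO and 100% = wells lacking enzyme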
# BSA TAMRA ctr: compounds interfering with TAMRA-BSA probe, counter-screen for TCR-CD3 interaction inhibitor project, biochemical, fluorescence, TAMRA-labeled BSA. 1,200 compounds, 10% hits. shares compounds with TCR CD3 inh. TAMRA-labeled BSA probe fluorescence counterscreen. AID 652035, 2013. inhibition, % at 9.4 µM; in the data active = inhibition above about 23%;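 note: 0% = buffer low control and 100% = reference high control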
# TCR-CD3 inh conf: TCR-CD3 interaction inhibitors, retest, confirmation, biochemical, fluorescence, TAMRA-labeled TCR probe | shares compounds with TCR CD3 inh | TAMRA-labeled TCR probe fluorescence binding assay | inhibition, % at 9.4 µM | 1,200 compounds, 48% hits | AID 652036, 2013
# Numbers without * were called inactive; x = no result shown; + = active, no number; ! = a repeat was not active. In the library only some 1.8% were active in any assay of this set; here they are far more common. Cut-off read from the data, not from the text of the source, unless noted: active = inhibition above about 19%; inactive = the rest.
SMILES,SIAE inh,Tn7 DDE FP,TCR CD3 inh,DDE Tn6 FP inh,ABHD4 inh,HTRA1 inh,BSA TAMRA ctr,TCR-CD3 inh conf
O=C(Nc1ccc2oc(-c3cccnc3)nc2c1)c1ccc2c(c1)OCCO2,-20,-2,27*,-7,-5,-20,-5,16
CCCCn1c(N)c(N(CCOC)C(=O)c2cc(-c3ccco3)nc3ccccc23)c(=O)[nH]c1=O,1,-4,22*,-2,18,5,0,10
C/C(=N\NC(=O)c1c(C)nc2ccccn12)c1ccc(O)cc1O,5,-8,49*,-3,14,9,-12,37*
Brc1ccc(-c2nn3c(-c4ccccn4)nnc3s2)o1,7,8,30*,3,4,12,1,12
Cn1c(=O)n(C)c2cc(/C=N/N=C3/NC(=O)C(CC(=O)O)S3)ccc21 (stereo not drawn),-2,-1,41*,-4,4,-2,2,22*
CCc1cc(Cl)c(OC)c(C(=O)NC[C@@H]2CCCN2CC)c1O,4,-8,29*!,2,9,-3,0,1
Nc1ncc(-c2ccc(F)cc2)nc1N1CCN(CCO)CC1,1,0,0,12,4,x,x,x
CCC(=O)Nc1ccc(/C(C)=N/NC(=O)c2c(-c3ccccc3Cl)noc2C)cc1,5,3,21*,12,8,2,-1,1
COC(=O)CN1CCN(C(=O)c2csc(-c3ccccc3)n2)CC1,-4,-4,x,4,-1,x,x,x
CC(C)C[C@H]1COc2cc(Br)ccc2S(=O)(=O)N1Cc1cn(Cc2ccc(C(F)(F)F)cc2)nn1,5,-4,x,-5,6,x,x,x
CCCC#Cc1ccc(CC[C@H]2O[C@H]3CC[C@H](CO)O[C@H]3C[C@H]2NC(=O)CN2CCOCC2)cc1,2,-2,x,2,4,x,x,x
C[C@H]1[C@@H](NC(=O)c2cccc(N(C)C)c2)CC[C@@]23CCCN2C(=O)CCC[C@@H]13,-6,-1,x,3,-2,x,x,x
C[C@@H]1CN(c2ccc(N3CCN(C(=O)OC(C)(C)C)C[C@@H]3C)cc2C#N)CCN1Cc1ccccc1,8,-3,2,1,9,x,x,x
Cc1nn2c(-c3cccc(NC(=O)c4ccco4)c3)nnc2c2ccccc12,-41,0,20*,12,-20,-33,0,9
O=C(CCNC(=O)c1ccc(Br)cc1)NNC(=O)c1ccccc1O,13,-1,23*,2,9,22,-8,20*
Cc1ccccc1CN1CCCCC(NC(=O)c2ccc(-c3ccccc3)cc2)C1=O (stereo not drawn),-7,2,x,-10,-13,x,x,x
COC(=O)[C@]12C[C@H](CC(=O)N3CCN(C(=O)c4ccco4)CC3)C(=O)N(Cc3ccc(Cl)cc3Cl)C1=C[C@H](C1CCCC1)O[C@@H]2C,-5,-6,x,0,-5,x,x,x
Cc1ccc(CC2CC(=O)N(CCc3ccccc3)C2=O)cc1 (stereo not drawn),-6,8,3,2,3,4,x,x
CCOC(=O)c1c(-c2ccccc2)oc2ccc(O)c(CN(C)C)c12,-3,6,4,0,2,3,x,x
COc1cccc(S(=O)(=O)NCc2ccc(C(=O)Nc3ccc(Cl)c(Cl)c3)cc2)c1,-10,-7,35*,-2,-17,-38,-1,6
C=CCn1c(C)cc(-c2csc(NCC)n2)c1C,8,6,-3,-3,21,30,x,x
C=CCn1c(C)cc(-c2csc(NC(=O)CCc3nc4ccccc4c(=O)[nH]3)n2)c1C,6,5,25*,-9,-2,-3,-4,-1
CC1SC(=NC(=O)C(C)N2C(=O)c3ccccc3C2=O)NC1=O (stereo not drawn),0,-7,104*,2,1,8,3,0
COCCN(C(=O)COC(=O)c1cc2c(s1)CCC2)c1c(N)n(Cc2ccccc2)c(=O)[nH]c1=O,9,-7,27*,0,20,7,-15,37*
CC(=O)c1cccc(NC(=O)CSc2ccc(-c3ccco3)nn2)c1,5,-7,26*,-12,18,-4,3,6
SMILES,SIAE inh,Tn7 DDE FP,TCR CD3 inh,DDE Tn6 FP inh,ABHD4 inh,HTRA1 inh,BSA TAMRA ctr,TCR-CD3 inh conf
CN1C(=O)C[C@@](C#N)(C(=O)NCC(F)(F)F)[C@H]1c1ccccc1,10,1,x,6,0,x,x,x
COc1ccc(-n2c(SCC(=O)Nc3ccccc3-c3ccccc3)nnc2-c2ccccn2)cc1,1,2,x,13,-3,x,x,x
Cc1cccc(Cl)c1-n1nnnc1C1(C)CSCC(=O)N1Cc1ccc(F)cc1 (stereo not drawn),-4,-8,x,2,6,x,x,x
COC(=O)N/N=C/c1cc(Br)ccc1O,0,2,-4,8,-4,4,x,x
COc1ccccc1OCC(=O)N/N=C/C=C/c1ccc([N+](=O)[O-])o1,16,-2,27*,1,24,0,-1,1
Cc1ccc(S(=O)(=O)NCC2CN(S(=O)(=O)c3ccc(C)cc3)c3ccccc3C(=O)N2c2ccc(F)cc2)cc1 (stereo not drawn),-13,-9,x,0,5,x,x,x
CC(=O)c1ccc(S(=O)(=O)Nc2cccc(-n3cnnn3)c2)cc1,1,-8,20*,1,-12,-5,4,12
CN(CCO)c1nc(N)c2c(N)nc3c(c2c1C#N)CC(=O)N3Cc1cccs1,1,-2,21*,-7,21,13,-6,3
COCCCNC(=O)CC(C)c1ccccc1 (stereo not drawn),-1,-12,110*,9,2,-4,3,6
COC(=O)C(NC(C)=O)(Nc1ccc(Br)cn1)C(F)(F)F (stereo not drawn),-2,3,-2,-1,-3,-1,x,x
CC(=O)c1cc(-c2ccc(F)cc2)n(CCC(=O)NC(C)(C)C)c1C,1,0,20*,-6,3,-3,2,-2
CCNC(=S)NNC(=O)c1cccn(Cc2ccc(Cl)cc2Cl)c1=O,4,-5,20*,-1,8,8,2,17
